Assay results from ChEMBL document CHEMBL1148178, “Dicranin, an antimicrobial and 15-lipoxygenase inhibitor from the moss Dicranum scoparium” (1993).

Key:
Assay type in all cases: functional
Details in all cases: read-out: Diameter of inhibition zone
Bacillus cereus [1] = experiment: Antibacterial activity against Bacillus cereus NCIB 3329 at 100 ug/disk after 24 hrs by disk diffusion assay
Summary of the method: (§1)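 Sterile 6 mm filter-paper disc bearing sample set in the centre of a Petri dish of 15 ml plate count agar. Overlaid with 3 ml soft nutrient agar (nutrient broth + 0.7% agar) seeded with 1% of a 16–18 h culture of the test strain. Read-out is the diameter of the growth-free zone around the disc.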

Bacillus cereus [2] = experiment: Antibacterial activity against Bacillus cereus NCIB 3329 at 75 ug/disk after 24 hrs by disk diffusion assay; summary of the method: as §1
Bacillus cereus [3] = experiment: Antibacterial activity against Bacillus cereus NCIB 3329 at 50 ug/disk after 24 hrs by disk diffusion assay; summary of the method: as §1
Bacillus cereus [4] = experiment: Antibacterial activity against Bacillus cereus NCIB 3329 at 25 ug/disk after 24 hrs by disk diffusion assay; summary of the method: as §1
Bacillus cereus [5] = experiment: Antibacterial activity against Bacillus cereus NCIB 3329 at 10 ug/disk after 24 hrs by disk diffusion assay; summary of the method: as §1
Bacillus subtilis [6] = experiment: Antibacterial activity against Bacillus subtilis NCIB 3610 at 1000 ug/disk after 24 hrs by disk diffusion assay; summary of the method: as §1
Bacillus subtilis [7] = experiment: Antibacterial activity against Bacillus subtilis NCIB 3610 at 500 ug/disk after 24 hrs by disk diffusion assay; summary of the method: as §1
Bacillus subtilis [8] = experiment: Antibacterial activity against Bacillus subtilis NCIB 3610 at 250 ug/disk after 24 hrs by disk diffusion assay; summary of the method: as §1
Bacillus subtilis [9] = experiment: Antibacterial activity against Bacillus subtilis NCIB 3610 at 125 ug/disk after 24 hrs by disk diffusion assay; summary of the method: as §1
Bacillus subtilis [10] = experiment: Antibacterial activity against Bacillus subtilis NCIB 3610 at 100 ug/disk after 24 hrs by disk diffusion assay; summary of the method: as §1
Bacillus subtilis [11] = experiment: Antibacterial activity against Bacillus subtilis NCIB 3610 at 75 ug/disk after 24 hrs by disk diffusion assay; summary of the method: as §1
Bacillus subtilis [12] = experiment: Antibacterial activity against Bacillus subtilis NCIB 3610 at 50 ug/disk after 24 hrs by disk diffusion assay; summary of the method: as §1
Bacillus subtilis [13] = experiment: Antibacterial activity against Bacillus subtilis NCIB 3610 at 25 ug/disk after 24 hrs by disk diffusion assay; summary of the method: as §1
Bacillus subtilis [14] = experiment: Antibacterial activity against Bacillus subtilis NCIB 3610 at 10 ug/disk after 24 hrs by disk diffusion assay; summary of the method: as §1
Staphylococcus aureus [15] = experiment: Antibacterial activity against Staphylococcus aureus T-AQ 49/YF29 at 1000 ug/disk after 24 hrs by disk diffusion assay; summary of the method: as §1
Staphylococcus aureus [16] = experiment: Antibacterial activity against Staphylococcus aureus T-AQ 49/YF29 at 500 ug/disk after 24 hrs by disk diffusion assay; summary of the method: as §1
Staphylococcus aureus [17] = experiment: Antibacterial activity against Staphylococcus aureus T-AQ 49/YF29 at 250 ug/disk after 24 hrs by disk diffusion assay; summary of the method: as §1
Staphylococcus aureus [18] = experiment: Antibacterial activity against Staphylococcus aureus T-AQ 49/YF29 at 125 ug/disk after 24 hrs by disk diffusion assay; summary of the method: as §1
Staphylococcus aureus [19] = experiment: Antibacterial activity against Staphylococcus aureus T-AQ 49/YF29 at 100 ug/disk after 24 hrs by disk diffusion assay; summary of the method: as §1
Staphylococcus aureus [20] = experiment: Antibacterial activity against Staphylococcus aureus T-AQ 49/YF29 at 75 ug/disk after 24 hrs by disk diffusion assay; summary of the method: as §1
Staphylococcus aureus [21] = experiment: Antibacterial activity against Staphylococcus aureus T-AQ 49/YF29 at 50 ug/disk after 24 hrs by disk diffusion assay; summary of the method: as §1
Staphylococcus aureus [22] = experiment: Antibacterial activity against Staphylococcus aureus T-AQ 49/YF29 at 25 ug/disk after 24 hrs by disk diffusion assay; summary of the method: as §1
Staphylococcus aureus [23] = experiment: Antibacterial activity against Staphylococcus aureus T-AQ 49/YF29 at 10 ug/disk after 24 hrs by disk diffusion assay; summary of the method: as §1
Enterococcus faecalis [24] = experiment: Antibacterial activity against Streptococcus faecalis NCIB 775 at 75 ug/disk after 24 hrs by disk diffusion assay
Summary of the method: (§2)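 Test material loaded onto 6 mm sterile filter-paper discs. Each disc sits at the centre of a plate of 15 ml plate count agar overlaid with 3 ml soft nutrient agar (nutrient broth + 0.7% agar) carrying 1% of a 16–18 h culture. Activity is read as the diameter of the no-growth zone around the disc.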

Enterococcus faecalis [25] = experiment: Antibacterial activity against Streptococcus faecalis NCIB 775 at 50 ug/disk after 24 hrs by disk diffusion assay; summary of the method: as §2
Enterococcus faecalis [26] = experiment: Antibacterial activity against Streptococcus faecalis NCIB 775 at 25 ug/disk after 24 hrs by disk diffusion assay; summary of the method: as §2
Enterococcus faecalis [27] = experiment: Antibacterial activity against Streptococcus faecalis NCIB 775 at 10 ug/disk after 24 hrs by disk diffusion assay; summary of the method: as §1

Structure (SMILES): CC/C=C\C/C=C\C/C=C\CC#CCCCCC(=O)O [DICRANIN]
- zone of inhibition at 100 µg/disc (Bacillus cereus [1]): 15 mm
- zone of inhibition at 75 µg/disc (Bacillus cereus [2]): 11 mm
- zone of inhibition at 50 µg/disc (Bacillus cereus [3]): 10 mm
- zone of inhibition at 25 µg/disc (Bacillus cereus [4]): 9 mm
- zone of inhibition at 10 µg/disc (Bacillus cereus [5]): 0 mm
- zone of inhibition at 1000 µg/disc (Bacillus subtilis [6]): 20 mm
- zone of inhibition at 500 µg/disc (Bacillus subtilis [7]): 19 mm
- zone of inhibition at 250 µg/disc (Bacillus subtilis [8]): 16 mm
- zone of inhibition at 125 µg/disc (Bacillus subtilis [9]): 14 mm
- zone of inhibition at 100 µg/disc (Bacillus subtilis [10]): 13 mm
- zone of inhibition at 75 µg/disc (Bacillus subtilis [11]): 13 mm
- zone of inhibition at 50 µg/disc (Bacillus subtilis [12]): 11 mm
- zone of inhibition at 25 µg/disc (Bacillus subtilis [13]): 8 mm
- zone of inhibition at 10 µg/disc (Bacillus subtilis [14]): 0 mm
- zone of inhibition at 1000 µg/disc (Staphylococcus aureus [15]): 23 mm
- zone of inhibition at 500 µg/disc (Staphylococcus aureus [16]): 22 mm
- zone of inhibition at 250 µg/disc (Staphylococcus aureus [17]): 21 mm
- zone of inhibition at 125 µg/disc (Staphylococcus aureus [18]): 17 mm
- zone of inhibition at 100 µg/disc (Staphylococcus aureus [19]): 16 mm
- zone of inhibition at 75 µg/disc (Staphylococcus aureus [20]): 12 mm
- zone of inhibition at 50 µg/disc (Staphylococcus aureus [21]): 11 mm
- zone of inhibition at 25 µg/disc (Staphylococcus aureus [22]): 0 mm
- zone of inhibition at 10 µg/disc (Staphylococcus aureus [23]): 0 mm
- zone of inhibition at 75 µg/disc (Enterococcus faecalis [24]): 13 mm
- zone of inhibition at 50 µg/disc (Enterococcus faecalis [25]): 12 mm
- zone of inhibition at 25 µg/disc (Enterococcus faecalis [26]): 10 mm
- zone of inhibition at 10 µg/disc (Enterococcus faecalis [27]): 6 mm
